This is a sample that favours compounds with a hit; in the whole collection about 2.5% have one here.
PfGluPho inh: PfG6PD (Plasmodium falciparum) enzyme inhibition; inhibition, % at 20 µM; AID 504690; PfGluPho enzyme, NADPH resazurin-diaphorase fluorescence; 0.78% of 350,000 active;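 active = inhibition reaching at least a set limit at 20 µM in the primary screen, cut at about 59% in these data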
PGE2 EP2 inh: EP2 receptor (human) inhibition; P43116; C6 glioma cells expressing human EP2, cAMP TR-FRET; cells stimulated with saturating PGE2; inhibition, % at 25 µM; 0.52% of 260,000 active; AID 1422;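 active = percent inhibition above 40 after rounding to a whole number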;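 note: rat C6 glioma host cells with rolipram phosphodiesterase inhibitor present; the protocol text gives 20 µM as final concentration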
Target sequence (P43116 whole entry, looked up): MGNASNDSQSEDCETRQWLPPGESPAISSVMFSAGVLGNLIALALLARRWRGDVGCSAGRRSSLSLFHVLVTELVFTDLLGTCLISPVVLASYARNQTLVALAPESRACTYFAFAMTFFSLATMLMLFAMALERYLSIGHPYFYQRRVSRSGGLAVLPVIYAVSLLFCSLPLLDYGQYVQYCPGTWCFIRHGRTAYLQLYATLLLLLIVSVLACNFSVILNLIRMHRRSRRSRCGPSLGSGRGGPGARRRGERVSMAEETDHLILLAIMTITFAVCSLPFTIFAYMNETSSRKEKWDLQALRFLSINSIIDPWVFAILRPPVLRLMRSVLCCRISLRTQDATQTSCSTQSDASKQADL
PHOSPHO1 block: PHOSPHO1 (human) inhibition; Q8TCT1; inhibition, % at 13.3 µM; 1.1% of 290,000 active; recombinant PHOSPHO1, absorbance phosphatase assay; in the data active = inhibition above about 60%
Target sequence (Q8TCT1 whole entry, looked up): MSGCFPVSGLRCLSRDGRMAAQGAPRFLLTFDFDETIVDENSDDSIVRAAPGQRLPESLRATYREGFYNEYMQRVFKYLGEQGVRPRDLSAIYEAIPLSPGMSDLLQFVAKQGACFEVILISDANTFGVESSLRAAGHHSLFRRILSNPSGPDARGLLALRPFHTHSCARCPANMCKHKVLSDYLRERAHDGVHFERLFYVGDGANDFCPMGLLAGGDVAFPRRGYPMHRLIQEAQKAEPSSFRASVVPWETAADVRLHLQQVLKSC
HKDC1 inhibitor: HKDC1 (human) hexokinase inhibition. AID 493160. inhibition, % at 20 µM. recombinant HKDC1, G6PDH/diaphorase resazurin coupled fluorescence. 0.16% of 340,000 active;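 active = inhibition above about 35% when tested at 20 µM, limit read from the data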
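Incubation: 90 min at room temperature in dark / Material: recombinant HKDC1 (HK5) hexokinase enzyme, produced in-house / Quantity: enzyme 5 µg/mL final / Compound: one dose of 20 µM, 1% DMSO / Reagent: glucose and ATP substrates / Buffer or medium: Tris pH 8.0 buffer with MgCl2, Tween-20, BSA, BME / Technique: resorufin fluorescence at 613 nm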
EP2 mod: modulators of human EP2 prostaglandin E2 receptor; P43116; EP2-expressing cells, cAMP HTRF FRET, PGE2 co-stimulation; induction, % at 25 µM; 0.83% of 260,000 active;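 active = compounds whose cAMP rise, as percent of the full-agonist control response, exceeds 60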;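 note: rat C6 glioma line stably carrying human EP2 under a CMV promoter; the protocol text gives 20 µM as final concentration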
TbHK1 inh: T. brucei hexokinase 1 inhibition; inhibition, % at 10 µM; 0.11% of 220,000 active; AID 1430; recombinant TbHK1, G6PDH-coupled NADH A340;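 active = inhibition of 50% or more in the single-dose primary screen; inactive = inhibition below 50%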
EP2 confirm: human EP2 receptor cAMP induction, negative in counter-screens; AID 1080; calls only at 20 µM (by protocol); C6 glioma EP2 cells, cAMP HTRF induction; plus low (about EC15) PGE2 agonist; 47% of 1,300 active; shares compounds with EP2 mod;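 active = cAMP induction above 50% in the main assay while under 30% in all four parallel counter assays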;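 note: rat C6 glioma cells stably expressing human EP2 receptor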
A number is an active result; i = inactive; nt = no result shown; + = active, no number.

SMILES	PfGluPho inh	PGE2 EP2 inh	PHOSPHO1 block	HKDC1 inhibitor	EP2 mod	TbHK1 inh	EP2 confirm
CN1/C(=C\C(=O)CSc2nnc(NCc3ccccc3)s2)C(C)(C)c2ccccc21	i	i	i	i	i	i	nt
CCc1nc(N2CCC3(CC2)OCCO3)c2nnn(Cc3ccccc3)c2n1	i	i	i	i	i	i	nt
CCc1ccc(-c2csc3ncn(CC(=O)Nc4ccc(OC)cc4OC)c(=O)c23)cc1	nt	i	nt	nt	i	nt	nt
C[C@@H]1CN([C@@H](C)CO)C(=O)c2cc(/C=C/c3ccccc3)cnc2O[C@@H]1CN(C)S(=O)(=O)c1ccc(F)cc1	i	nt	nt	nt	nt	nt	nt
CCOc1ccc(S(=O)(=O)NCC(=O)OCc2nnc(-c3ccccc3)o2)cc1	i	nt	nt	i	nt	nt	nt
O=C(OC(C(=O)NC1CCCC1)c1ccccc1F)c1cccs1 (stereo not given)	nt	i	nt	nt	i	nt	nt
COc1cccc2[nH]c3c(N4CCC(C)CC4)ncnc3c12	i	i	i	i	80	i	+
Cc1ncc(-c2ccncc2)c(C2CCCN(C(=O)c3ccc(-n4cnnn4)cc3)C2)n1 (stereo not given)	nt	nt	nt	nt	i	nt	nt
CCOC(=O)CNC(=O)c1ccc2c(c1)OCCO2	i	i	i	i	69	i	i
CCOc1ccc(Cc2n[nH]c(=S)n2Cc2ccccc2)cc1	i	i	i	i	66	i	i
CCn1c(-c2ccccc2)c(C(=O)CCl)c2ccccc21	i	i	i	i	78	i	+
Cc1ccc(-c2nnn(CC(=O)N(CC(=O)NC3CCCCC3)c3ccc(Cl)cc3)n2)o1	nt	i	nt	nt	i	nt	nt
O=C(NC12CC3CC(CC(C3)C1)C2)N1CCC(c2nc3ccc(Cl)cc3[nH]2)CC1	nt	i	nt	nt	i	nt	nt
C=CCc1cc(C=O)cc(OC)c1OCc1ccc(Cl)cc1	i	i	i	i	83	i	+
Cc1cccc(Nc2nc(NCc3ccco3)c3ccccc3n2)c1	i	i	i	i	i	i	nt
CC(Sc1ccc2ccccc2n1)C(=O)O (stereo not given)	i	nt	i	i	97	i	i
CN(c1ccc(C(=O)N2CCCC2)cc1)S(C)(=O)=O	nt	i	nt	nt	i	nt	nt
COc1ccc(Cc2n[nH]c(=S)n2Cc2ccccc2)cc1Cl	i	i	i	i	i	i	i
Cc1cc(SC(C)C(=O)O)nc2ccccc12 (stereo not given)	i	i	i	i	68	i	i
COC(=O)C1=C(C)NC(=S)N(C(C)=O)C1c1ccc(OC)cc1 (stereo not given)	nt	i	nt	nt	i	nt	nt
Cc1nc(N(C)C)c2sc(=S)n(Cc3ccccc3)c2n1	i	i	i	i	76	i	+
COc1ccc(C(=O)O)cc1NC(=S)NC(=O)c1ccc(-c2ccc(Cl)cc2)o1	i	i	i	i	95	i	+
CCOc1cc(/C=N/NC(=O)Cn2nc([N+](=O)[O-])cc2C)cc(Br)c1OCc1ccccc1F	i	i	i	i	i	i	nt
Cc1cc(C)c2cc(C)c(SCC(=O)NCc3ccco3)nc2c1	i	i	i	i	77	i	+
c1ccc(-c2nn3c(C4CCCCC4)nnc3s2)cc1	i	i	i	i	73	i	+
SMILES	PfGluPho inh	PGE2 EP2 inh	PHOSPHO1 block	HKDC1 inhibitor	EP2 mod	TbHK1 inh	EP2 confirm
Cc1ccc(S(=O)(=O)c2ccc(Oc3cccc(C)c3)cc2)cc1	i	i	i	i	78	i	i
Clc1ccc(C2Nc3cccc4cccc(c34)N2)cc1	i	nt	i	i	nt	nt	nt
Cc1ccc(N=Nc2c(N)[nH]n3c(=O)c4c(nc23)CCCC4)cc1	nt	nt	i	nt	81	i	+
CCOC(=O)CC(=O)CSc1nc(-c2ccc3c(c2)OCO3)cc(C(F)(F)F)c1C#N	i	i	i	i	68	i	i
Cc1cccc(C(=O)Nc2ccc(O)cc2)c1	i	i	nt	i	i	i	nt
Cc1nn(CC(=O)N(Cc2ccccn2)C2CC2)c(=O)c2cc3sccc3n12	nt	nt	nt	nt	i	nt	nt
O=C(CSc1ncnc2c1oc1ccccc12)Nc1ccccc1F	i	i	i	i	76	i	i
Cc1ccc(C(=O)c2coc3ccc(OCC(=O)O)cc23)cc1	i	i	i	i	69	i	+
Cc1nc(N2CCC(C)CC2)c2c(C)c(C(=O)Nc3cccc(C(F)(F)F)c3)sc2n1	i	i	i	i	i	i	nt
CC(=O)Nc1ccc(S(=O)(=O)N2CCCC(c3nc(-c4ccc(Cl)cc4)no3)C2)cc1 (stereo not given)	nt	i	nt	nt	i	nt	nt
CCNc1nc(-c2ccc(OC)cc2)cs1	nt	i	nt	nt	i	nt	nt
O=C(Nc1cccc(Cl)c1N1CCCCC1)c1ccc2c(c1)OCCO2	i	i	i	i	74	i	i
COc1cc(OC)c(S(=O)(=O)NCc2ccccn2)cc1NC(C)=O	nt	i	nt	nt	i	nt	nt
Cc1sc2ncnc(N(C)Cc3cccs3)c2c1C	i	i	i	i	i	i	+
COc1ccccc1-c1nnc2sc(-c3cc4ccccc4o3)nn12	i	nt	i	i	77	i	+
N#Cc1c(N)sc(=S)c2c1CCCCC2	i	i	i	i	i	i	nt
O=S1(=O)CCN(Cc2cccc(Cl)c2)CC1	i	i	i	i	86	i	i
CCOc1cc(C(=S)N2CCCC2)ccc1OC	i	nt	i	i	nt	nt	nt
CCn1cc(C(=O)N2CCC3(CC2)Nc2ccccc2-n2cccc23)cn1	nt	i	nt	nt	i	nt	nt
COc1ccc2ccccc2c1/C=N/NC(=O)CC1(C)OCCCO1	i	i	i	i	i	i	nt
CC1C(c2ccccc2)N(C)C(c2ccccc2)C(C)C1(O)C#Cc1ccccc1 (stereo not given)	i	i	i	i	66	i	+
Cc1ccc(OCc2n[nH]c(=S)n2Cc2ccccc2)cc1	i	i	i	i	62	i	i
Cc1cc2c3c(c1)C1(SCC(=O)N1c1ccc(F)cc1)C(=O)N3C(C)(C)CC2C (stereo not given)	i	i	i	i	67	i	i
O=C(O)COc1ccc2occ(C(=O)c3ccccc3)c2c1	i	i	i	i	66	i	+
CCc1nc(Cl)c(C#N)c2c1CSC(C)(C)C2	i	i	i	i	i	i	nt
SMILES	PfGluPho inh	PGE2 EP2 inh	PHOSPHO1 block	HKDC1 inhibitor	EP2 mod	TbHK1 inh	EP2 confirm
c1ccc(-c2nn3c(-c4ccccc4)nnc3s2)cc1	i	i	i	i	74	i	+
CC(NC(=O)Cc1cccc(F)c1)c1nc(-c2ccncc2)n[nH]1 (stereo not given)	nt	i	nt	nt	i	nt	nt
CC(Sc1cnc2ccccc2n1)C(=O)O (stereo not given)	i	i	i	i	68	i	i
COC(=O)c1sccc1S(=O)(=O)Nc1ccc(S(N)(=O)=O)cc1	i	i	i	i	i	i	nt
CCOC(=O)c1c(NC(=O)CSc2n[nH]c(-c3ccccc3O)n2)sc(C)c1C	nt	i	nt	nt	i	nt	nt
CC(C)c1nc(SCc2c(F)cccc2Cl)c2c(=O)n(C)c(=O)n(C)c2n1	i	i	i	i	80	i	+
CCCCNc1nc2c(S(=O)(=O)c3ccccc3)nnn2c2ccccc12	i	i	i	i	69	i	i

Bioassay records as filed in PubChem BioAssay.
